Measured values as given in ChEMBL document CHEMBL4033790, “Design and Synthesis of Novel Deuterated Ligands Functionally Selective for the γ-Aminobutyric Acid Type A Receptor (GABAAR) α6 Subtype with Improved Metabolic Stability and Enhanced Bioavailability” (J Med Chem, 2018).
In brackets after ≈: the same amount, converted by molar mass. Activity calls are given as the source filed them. No cut-off for these calls is given here.

Experiments:
[1] = Drug level in human liver microsomes treated with 7-Methoxy-2-(4-methoxy-d3-phenyl)-2,5-dihydro-3H-pyrazolo-[4,3-c]quinolin-3-one after 60 mins by LC-MS analysis; assay type: ADME; conditions: 1 h
[2] = Drug level in mouse liver microsomes treated with 7-Methoxy-2-(4-methoxy-d3-phenyl)-2,5-dihydro-3H-pyrazolo-[4,3-c]quinolin-3-one after 60 mins by LC-MS analysis; assay type: ADME; conditions: 1 h
[3] = Drug level in human liver microsomes treated with 7-Methoxy-2-(6-methoxy-d3-pyridin-3-yl)-2,5-dihydro-3Hpyrazolo[4,3-c]quinolin-3-one after 60 mins by LC-MS analysis; assay type: ADME; conditions: 1 h
[4] = Drug level in mouse liver microsomes treated with 7-Methoxy-d3-2-(6-methoxypyridin-3-yl)-2,5-dihydro-3Hpyrazolo[4,3-c]quinolin-3-one after 60 mins by LC-MS analysis; assay type: ADME; conditions: 1 h
[5] = Drug level in human liver microsomes treated with 7-Methoxy-d3-2-(6-methoxypyridin-3-yl)-2,5-dihydro-3Hpyrazolo[4,3-c]quinolin-3-one after 60 mins by LC-MS analysis; assay type: ADME; conditions: 1 h
[6] = Drug level in mouse liver microsomes treated with 7-Methoxy-2-(6-methoxy-d3-pyridin-3-yl)-2,5-dihydro-3Hpyrazolo[4,3-c]quinolin-3-one after 60 mins by LC-MS analysis; assay type: ADME; conditions: 1 h
[7] = Drug level in human liver microsomes treated with 7-Methoxy-d3-2-(4-methoxyphenyl)-2,5-dihydro-3H-pyrazolo-[4,3-c]quinolin-3-one after 60 mins by LC-MS analysis; assay type: ADME; conditions: 1 h
[8] = Drug level in mouse liver microsomes treated with 7-Methoxy-d3-2-(4-methoxyphenyl)-2,5-dihydro-3H-pyrazolo-[4,3-c]quinolin-3-one after 60 mins by LC-MS analysis; assay type: ADME; conditions: 1 h
[9] = target: GABA-A receptor; alpha-1/beta-3/gamma-2 (Homo sapiens) (UniProt P14867+P18507+P28472); test: Positive allosteric modulation of GABA-A receptor alpha1beta3gamma2 (unknown origin) expressed in Xenopus laevis oocytes assessed as potentiation of EC3 GABA induced currents up to 1 uM at -60 mV holding potential by electrophysiological method relative to GABA; assay type: cell-based
Summary of the method: (§1)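 Stage 5–6 defolliculated Xenopus oocytes were injected with 2.5 ng total mRNA per oocyte: α1, α2, α3 or α5 with β3 and γ2 at 1:1:5, and α4 or α6 with β3 and γ2 at 3:1:5. Oocytes were kept ≥36 h at 18 °C in NDE medium before recording. Compounds were co-applied with GABA titrated to EC3-5 for each oocyte. Curves were fitted with the Hill equation; mean ± SEM from ≥3 oocytes across two batches.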

[10] = target: Voltage-gated inwardly rectifying potassium channel KCNH2 (Homo sapiens, UniProt Q12809); test: Displacement of [3H]-dofetilide from human ERG expressed in HEK cell membranes at >10 uM after 60 to 90 mins by scintillation counting
Voltage-gated inwardly rectifying potassium channel KCNH2, sequence (Q12809 whole entry): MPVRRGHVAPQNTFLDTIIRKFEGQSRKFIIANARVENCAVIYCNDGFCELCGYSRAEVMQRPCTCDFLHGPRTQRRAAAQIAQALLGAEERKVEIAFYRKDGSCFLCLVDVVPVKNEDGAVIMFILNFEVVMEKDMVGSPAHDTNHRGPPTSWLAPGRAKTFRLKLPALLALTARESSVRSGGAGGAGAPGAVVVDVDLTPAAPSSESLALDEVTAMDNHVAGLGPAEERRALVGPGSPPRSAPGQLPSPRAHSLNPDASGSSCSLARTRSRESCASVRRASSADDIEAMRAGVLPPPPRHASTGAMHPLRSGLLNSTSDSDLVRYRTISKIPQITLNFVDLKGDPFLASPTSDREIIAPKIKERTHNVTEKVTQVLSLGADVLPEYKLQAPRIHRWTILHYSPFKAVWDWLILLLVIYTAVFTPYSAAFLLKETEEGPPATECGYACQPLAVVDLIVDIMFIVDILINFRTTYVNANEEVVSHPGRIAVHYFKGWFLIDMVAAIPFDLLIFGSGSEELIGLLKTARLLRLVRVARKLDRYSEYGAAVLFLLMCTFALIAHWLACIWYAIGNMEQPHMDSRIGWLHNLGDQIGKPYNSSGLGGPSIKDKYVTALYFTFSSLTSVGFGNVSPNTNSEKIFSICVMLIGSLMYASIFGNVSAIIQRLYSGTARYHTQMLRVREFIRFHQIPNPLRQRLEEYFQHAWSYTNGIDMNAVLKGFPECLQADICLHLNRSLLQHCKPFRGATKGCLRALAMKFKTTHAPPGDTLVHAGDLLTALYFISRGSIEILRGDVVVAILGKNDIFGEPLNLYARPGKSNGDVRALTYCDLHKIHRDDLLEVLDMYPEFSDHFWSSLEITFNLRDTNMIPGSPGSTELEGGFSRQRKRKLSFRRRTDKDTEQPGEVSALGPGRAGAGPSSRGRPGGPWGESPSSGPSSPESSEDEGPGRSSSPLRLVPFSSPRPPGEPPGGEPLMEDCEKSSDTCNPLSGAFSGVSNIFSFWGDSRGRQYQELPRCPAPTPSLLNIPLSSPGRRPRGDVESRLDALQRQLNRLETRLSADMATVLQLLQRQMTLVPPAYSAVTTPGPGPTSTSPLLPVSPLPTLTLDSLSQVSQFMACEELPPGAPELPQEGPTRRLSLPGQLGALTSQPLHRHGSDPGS

[11] = target: GABA A receptor alpha-4/beta-3/gamma-2 (Homo sapiens) (UniProt P18507+P28472+P48169); test: Positive allosteric modulation of GABA-A receptor alpha4beta3gamma2 (unknown origin) expressed in Xenopus laevis oocytes assessed as potentiation of EC3 GABA induced currents up to 1 uM at -60 mV holding potential by electrophysiological method relative to GABA; assay type: cell-based; summary of the method: as §1
[12] = target: GABA-A receptor; alpha-5/beta-3/gamma-2 (Homo sapiens) (UniProt P18507+P28472+P31644); test: Positive allosteric modulation of GABA-A receptor alpha5beta3gamma2 (unknown origin) expressed in Xenopus laevis oocytes assessed as potentiation of EC3 GABA induced currents up to 1 uM at -60 mV holding potential by electrophysiological method relative to GABA; assay type: cell-based; summary of the method: as §1
[13] = Metabolic stability in human liver microsomes assessed as parent compound remaining at 10 uM after 60 mins by LC-MS analysis; assay type: ADME, microsome; conditions: read-out: Stability
Summary of the method: (§2)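 The 60 min samples of the microsomal incubation (10 μM compound, human or mouse liver microsomes at 0.5 mg/mL, NADPH regenerating system, 37 °C) were analysed by LC-MS. Detection used SIM mode with dual ESI/APCI ionization, calibrated to the retention times and masses of the parent and its O-demethylated metabolites. Peak intensities were measured.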

[14] = Aqueous solubility of the compound in DI water at pH 7 after 2 hrs by LC-MS analysis; assay type: physicochemical; conditions: buffer, pH 7, 2 h
Summary of the method: (§3)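 10 mg compound dissolved in 2 mL DMAC; 10 μL of this added to 2 mL DI water (pH 7, sonicated) or 2 mL 0.01 M aq HCl (pH 2), held 2 h at 37 °C. Filtered through 0.45 micron filter, then quantified by LC-MS in SIM mode against calibration curves of standards in DMAC (n = 5); n=3.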

[15] = target: GABA-A receptor; alpha-3/beta-3/gamma-2 (Homo sapiens) (UniProt P18507+P28472+P34903); test: Positive allosteric modulation of GABA-A receptor alpha3beta3gamma2 (unknown origin) expressed in Xenopus laevis oocytes assessed as potentiation of EC3 GABA induced currents up to 1 uM at -60 mV holding potential by electrophysiological method relative to GABA; assay type: cell-based; summary of the method: as §1
[16] = target: GABA-A receptor; alpha-2/beta-3/gamma-2 (Homo sapiens) (UniProt P18507+P28472+P47869); test: Positive allosteric modulation of GABA-A receptor alpha2beta3gamma2 (unknown origin) expressed in Xenopus laevis oocytes assessed as potentiation of EC3 GABA induced currents up to 1 uM at -60 mV holding potential by electrophysiological method relative to GABA; assay type: cell-based; summary of the method: as §1
[17] = Solubility of the compound in 0.01M HCl at pH 2 after 2 hrs by LC-MS analysis; assay type: physicochemical; conditions: buffer, pH 2, 2 h; summary of the method: as §3
Mus musculus = test: Neurotoxicity in Swiss Webster mouse assessed as induction of motor impairment at 40 mg/kg administered via oral gavage measured after 10 to 60 mins by rotarod method; assay type: toxicity, organism-based; conditions: in vivo
Summary of the method: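 Female mice were given a single oral gavage dose of 40 mg/kg, either in 50% PBS/40% propylene glycol/10% DMSO or, for poorly soluble compounds, in 2% polyethylene glycol plus 2.5% hydroxymethyl cellulose. Rotarod performance was tested 10, 30 and 60 min after dosing, with diazepam 5 mg/kg as positive control.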

Rattus norvegicus = organism: Rattus norvegicus; test: Displacement of [3H]-flunitrazepam from rat brain GABA-A receptor benzodiazepine site […] at 10 uM after 60 to 90 mins by scintillation counting; conditions: tested as the 2H-labelled form
[18] = Metabolic stability in mouse liver microsomes assessed as parent compound remaining at 10 uM after 60 mins by LC-MS analysis; assay type: ADME, microsome; conditions: read-out: Stability; summary of the method: as §2
[19] = target: GABA-A receptor; alpha-6/beta-3/gamma-2 (Homo sapiens) (UniProt P18507+P28472+Q16445); test: Positive allosteric modulation of GABA-A receptor alpha6beta3gamma2 (unknown origin) expressed in Xenopus laevis oocytes assessed as potentiation of EC3 GABA induced currents at 30 uM at -60 mV holding potential by electrophysiological method relative to GABA; assay type: cell-based; summary of the method: as §1
Liver = test: Half life in human liver microsomes at 10 uM by LC-MS/MS analysis; assay type: ADME, microsome
Summary of the method: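 Compound at 10 μM final was preincubated 5 min at 37 °C with NADPH regenerating system in phosphate buffer, pH 7.4. Human or mouse liver microsomes (0.5 mg/mL protein) were added to start the reaction. Samples were taken at 0 (no microsomes) and 10–60 min and measured by LC-MS/MS against an internal standard. Half-life = 0.693/k, with k the slope of ln peak-area ratio versus time. Three experiments, each in duplicate.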

[20] = target: 5-hydroxytryptamine receptor 7 (Homo sapiens) (UniProt P34969); test: Displacement of [3H]-LSD from human recombinant 5HT7 receptor expressed in HEK293 cells at 10 uM after 60 to 90 mins by scintillation counting; assay type: cell-based; conditions: tested as the 2H-labelled form
5-hydroxytryptamine receptor 7 (Homo sapiens), sequence (P34969 whole entry): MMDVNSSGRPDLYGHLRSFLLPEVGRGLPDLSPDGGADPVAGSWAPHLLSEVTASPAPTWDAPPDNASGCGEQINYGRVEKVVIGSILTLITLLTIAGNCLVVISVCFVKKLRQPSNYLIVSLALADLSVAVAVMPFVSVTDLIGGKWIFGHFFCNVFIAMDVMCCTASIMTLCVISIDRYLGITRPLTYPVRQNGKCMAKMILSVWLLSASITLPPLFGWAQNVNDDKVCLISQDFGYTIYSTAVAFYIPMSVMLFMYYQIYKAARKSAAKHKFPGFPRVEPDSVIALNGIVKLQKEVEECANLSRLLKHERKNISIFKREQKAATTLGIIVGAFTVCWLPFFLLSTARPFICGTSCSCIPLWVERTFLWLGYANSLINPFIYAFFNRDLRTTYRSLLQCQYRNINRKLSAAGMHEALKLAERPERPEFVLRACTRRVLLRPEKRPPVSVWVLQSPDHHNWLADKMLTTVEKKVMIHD

[21] = target: 5-hydroxytryptamine receptor 2B (Homo sapiens) (UniProt P41595); test: Displacement of [3H]-LSD from human recombinant 5HT2B receptor expressed in HEK293 cells at 10 uM after 60 to 90 mins by scintillation counting; assay type: cell-based; conditions: tested as the 2H-labelled form
5-hydroxytryptamine receptor 2B (Homo sapiens), sequence (P41595 whole entry): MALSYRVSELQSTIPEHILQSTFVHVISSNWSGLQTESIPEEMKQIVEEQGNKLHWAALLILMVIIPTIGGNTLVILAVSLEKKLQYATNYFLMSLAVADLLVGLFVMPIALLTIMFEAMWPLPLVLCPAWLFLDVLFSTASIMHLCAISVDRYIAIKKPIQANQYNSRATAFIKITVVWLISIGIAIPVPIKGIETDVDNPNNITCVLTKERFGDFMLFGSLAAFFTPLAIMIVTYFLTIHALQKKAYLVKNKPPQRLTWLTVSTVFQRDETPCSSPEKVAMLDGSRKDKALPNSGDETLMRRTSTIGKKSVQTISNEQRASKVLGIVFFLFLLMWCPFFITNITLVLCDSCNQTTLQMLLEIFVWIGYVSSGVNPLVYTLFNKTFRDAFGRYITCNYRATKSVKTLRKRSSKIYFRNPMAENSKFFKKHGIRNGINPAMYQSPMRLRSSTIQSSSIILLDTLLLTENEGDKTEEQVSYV

[22] = target: T1, 5-hydroxytryptamine receptor 2C (Homo sapiens) (UniProt P28335); test: Displacement of [3H]-mesulergine from human recombinant 5HT2C receptor expressed in HEK293T cells at 10 uM after 60 to 90 mins by scintillation counting; assay type: cell-based; conditions: HEK-293T, tested as the 2H-labelled form
T1 sequence (whole entry): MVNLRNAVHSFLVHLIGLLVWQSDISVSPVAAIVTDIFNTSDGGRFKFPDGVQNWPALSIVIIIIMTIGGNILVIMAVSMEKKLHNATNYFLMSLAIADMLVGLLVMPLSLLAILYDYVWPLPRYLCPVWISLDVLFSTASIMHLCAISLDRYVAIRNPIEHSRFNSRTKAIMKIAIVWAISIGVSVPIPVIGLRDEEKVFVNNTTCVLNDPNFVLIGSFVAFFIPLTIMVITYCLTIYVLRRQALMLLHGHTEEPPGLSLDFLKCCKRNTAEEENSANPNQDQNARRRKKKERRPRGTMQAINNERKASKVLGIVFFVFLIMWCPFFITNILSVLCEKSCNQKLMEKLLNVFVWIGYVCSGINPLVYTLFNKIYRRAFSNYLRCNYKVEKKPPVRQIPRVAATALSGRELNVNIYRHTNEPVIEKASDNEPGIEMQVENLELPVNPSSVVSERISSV

[23] = target: Mu-type opioid receptor (Homo sapiens) (UniProt P35372); test: Displacement of [3H]-DAMGO from human recombinant MOR expressed in HEK293 cells at 10 uM after 60 to 90 mins by scintillation counting; assay type: cell-based; conditions: tested as the 2H-labelled form
Mu-type opioid receptor (Homo sapiens), sequence (P35372 whole entry): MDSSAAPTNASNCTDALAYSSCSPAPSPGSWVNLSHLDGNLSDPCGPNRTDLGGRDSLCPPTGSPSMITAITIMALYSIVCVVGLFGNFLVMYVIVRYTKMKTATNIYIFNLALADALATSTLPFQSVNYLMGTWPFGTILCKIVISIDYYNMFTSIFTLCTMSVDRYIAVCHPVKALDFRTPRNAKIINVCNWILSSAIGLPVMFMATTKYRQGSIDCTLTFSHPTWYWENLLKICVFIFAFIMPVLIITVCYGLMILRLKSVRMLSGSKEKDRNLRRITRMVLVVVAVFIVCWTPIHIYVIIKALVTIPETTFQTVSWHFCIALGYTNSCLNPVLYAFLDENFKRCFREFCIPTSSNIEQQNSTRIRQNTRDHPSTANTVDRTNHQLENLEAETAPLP

[2H]C([2H])([2H])Oc1ccc(-n2nc3c4ccc(O)cc4[nH]cc-3c2=O)cc1
Drug metabolism [1]: Metabolite_Detected | Drug metabolism [2]: Metabolite_Detected

COc1ccc2c3nn(-c4ccc(O)cc4)c(=O)c-3c[nH]c2c1
Drug metabolism [1]: Metabolite_Detected | Drug metabolism [2]: Metabolite_Detected

O=c1c2c[nH]c3cc(O)ccc3c-2nn1-c1ccc(O)nc1
Drug metabolism [3]: Metabolite_Detected | Drug metabolism [4]: Metabolite_Detected | Drug metabolism [5]: Metabolite_Detected | Drug metabolism [6]: Metabolite_Detected

[2H]C([2H])([2H])Oc1ccc2c3nn(-c4ccc(O)nc4)c(=O)c-3c[nH]c2c1
Drug metabolism [4]: Metabolite_Detected | Drug metabolism [5]: Metabolite_Detected

COc1ccc(-n2nc3c4ccc(O)cc4[nH]cc-3c2=O)cn1
Drug metabolism [4]: Metabolite_Detected | Drug metabolism [5]: Metabolite_Detected

COc1ccc2c3nn(-c4ccc(O)nc4)c(=O)c-3c[nH]c2c1
Drug metabolism [3]: Metabolite_Detected | Drug metabolism [6]: Metabolite_Detected

COc1ccc(-n2nc3c4ccc(O)cc4[nH]cc-3c2=O)cc1
Drug metabolism [7]: Metabolite_Detected | Drug metabolism [8]: Metabolite_Detected

COc1cccc(-n2nc3c4cc(Cl)ccc4[nH]cc-3c2=O)c1
Activity [9]: < 0% | inhibition (INH) [10]: Not Active | Activity [11]: < 0% | Activity [12]: < 0% | remaining at 1 h, 10 µM [13]: 81.4% | solubility [14]: 6.8 µM (≈ 2.22 µg/mL) | Activity [15]: < 0% | Activity [16]: < 0% | solubility [17]: 2.6 µM (≈ 0.847 µg/mL) | Activity (Mus musculus): Non-Toxic | inhibition (Rattus norvegicus): Active | remaining at 1 h, 10 µM [18]: 59.8% | Activity [19]: 400% | Activity ([19]; tested as the 2H-labelled form): inactive | t1/2 (Liver): 3.4 h

[2H]C([2H])([2H])Oc1ccc2c3nn(-c4ccc(O)cc4)c(=O)c-3c[nH]c2c1
Drug metabolism [7]: Metabolite_Detected | Drug metabolism [8]: Metabolite_Detected

O=c1c2c[nH]c3cc(O)ccc3c-2nn1-c1ccc(O)cc1
Drug metabolism [7]: Metabolite_Detected | Drug metabolism [1]: Metabolite_Detected | Drug metabolism [8]: Metabolite_Detected | Drug metabolism [2]: Metabolite_Detected

[2H]C([2H])([2H])Oc1ccc(-n2nc3c4ccc(O)cc4[nH]cc-3c2=O)cn1
Drug metabolism [3]: Metabolite_Detected | Drug metabolism [6]: Metabolite_Detected

COc1ccc(-n2nc3c4ccc(Br)cc4[nH]cc-3c2=O)cc1
Activity [9]: < 0% | inhibition (INH) [10]: Not Active | Activity [11]: < 0% | Activity [12]: < 0% | inhibition [20]: Active | remaining at 1 h, 10 µM [13]: 66.9% | solubility [14]: 8.3 µM (≈ 3.07 µg/mL) | Activity [15]: < 0% | inhibition [21]: Active | Activity [16]: < 0% | inhibition [22]: Active | solubility [17]: 3.3 µM (≈ 1.22 µg/mL) | Activity (Mus musculus): Non-Toxic | inhibition (Rattus norvegicus): Active | remaining at 1 h, 10 µM [18]: 69% | Activity [19]: 900% | Activity ([19]; tested as the 2H-labelled form): inactive | t1/2 (Liver): 1.7 h | inhibition [23]: Active

COc1cccc(-n2nc3c4ccc(Br)cc4[nH]cc-3c2=O)c1
inhibition [20]: Active | inhibition [21]: Active | inhibition [22]: Active | inhibition (Rattus norvegicus): Active | inhibition [23]: Active
